Here are results for 4 molecules from PMC4562428 (Bioorganic & medicinal chemistry, 2015).

Where a name gives a salt, the structure may show the parent alone. Read-outs that look alike come from different tables or passages of the source.

For one experiment, the target named is SERT (Rattus norvegicus, UniProt P31652). Put plainly: [3H]5-HT release at SERT in rat brain synaptosomes. The format is biochemical. The gist of the method: (§1)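 Rat synaptosomes in 1 μM reserpine (brain minus caudate/cerebellum for SERT and NET; caudate for DAT), preloaded 1 h in Krebs-phosphate with 5 nM [3H]5-HT (SERT) or 9 nM [3H]MPP+ (NET, DAT). Blockers of competing transporters were included. Test compound was run as 8-point curves from 10 to 10,000 nM, in triplicate on three occasions. Filtration and scintillation counting; EC50 from non-linear regression.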

The target in the next experiment is DAT (Rattus norvegicus, UniProt P23977). In words: [3H]MPP+ release at DAT in rat caudate synaptosomes. The format is biochemical.
The next experiment concerns the target NET (Rattus norvegicus, UniProt Q63380). Put plainly: [3H]MPP+ release at NET in rat brain synaptosomes. The format is biochemical.
The subject of a further experiment is SERT, DAT, and NET. The format is biochemical, rat. The following applies: SERT versus DAT and NET. The gist of the method:
as §1

The conditions of experiment [1]: cited from earlier work; for MDMA-like effects in humans: human.
The mark [2] stands for this setting: S(+) versus R(−) isomer of EDMA.

SERT, sequence (P31652 whole entry): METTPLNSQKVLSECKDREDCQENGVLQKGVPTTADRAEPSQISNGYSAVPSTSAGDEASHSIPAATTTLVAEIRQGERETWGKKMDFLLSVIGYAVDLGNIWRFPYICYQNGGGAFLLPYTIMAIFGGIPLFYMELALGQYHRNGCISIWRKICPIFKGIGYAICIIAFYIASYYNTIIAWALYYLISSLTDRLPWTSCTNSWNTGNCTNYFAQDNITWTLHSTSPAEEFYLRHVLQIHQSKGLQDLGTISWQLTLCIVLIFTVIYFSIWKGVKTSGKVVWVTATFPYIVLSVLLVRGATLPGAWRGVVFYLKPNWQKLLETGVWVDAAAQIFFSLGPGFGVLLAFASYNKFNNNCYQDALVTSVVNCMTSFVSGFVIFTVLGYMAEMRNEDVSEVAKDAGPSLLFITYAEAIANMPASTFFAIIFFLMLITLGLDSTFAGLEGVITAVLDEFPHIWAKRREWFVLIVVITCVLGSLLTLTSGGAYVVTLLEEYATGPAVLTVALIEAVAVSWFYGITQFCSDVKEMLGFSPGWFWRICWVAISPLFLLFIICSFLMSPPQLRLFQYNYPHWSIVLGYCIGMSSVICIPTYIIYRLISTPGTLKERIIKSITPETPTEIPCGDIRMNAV
DAT, sequence (P23977 whole entry): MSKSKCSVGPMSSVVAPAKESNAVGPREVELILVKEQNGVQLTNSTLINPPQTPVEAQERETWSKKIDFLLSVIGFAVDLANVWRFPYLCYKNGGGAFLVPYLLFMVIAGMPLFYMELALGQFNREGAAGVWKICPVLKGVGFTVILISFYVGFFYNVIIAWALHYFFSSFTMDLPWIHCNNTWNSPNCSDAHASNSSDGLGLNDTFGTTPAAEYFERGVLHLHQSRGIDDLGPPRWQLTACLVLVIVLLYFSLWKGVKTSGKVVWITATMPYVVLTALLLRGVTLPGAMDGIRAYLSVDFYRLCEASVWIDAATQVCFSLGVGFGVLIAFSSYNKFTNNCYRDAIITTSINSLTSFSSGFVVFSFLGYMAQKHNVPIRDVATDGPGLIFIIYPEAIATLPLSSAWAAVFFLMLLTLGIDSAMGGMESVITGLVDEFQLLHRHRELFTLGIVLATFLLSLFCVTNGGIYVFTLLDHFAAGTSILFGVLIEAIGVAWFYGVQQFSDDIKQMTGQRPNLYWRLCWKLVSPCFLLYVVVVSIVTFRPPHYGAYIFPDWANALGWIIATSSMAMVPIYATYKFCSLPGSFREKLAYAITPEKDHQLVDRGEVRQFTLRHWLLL
NET, sequence (Q63380 1-617): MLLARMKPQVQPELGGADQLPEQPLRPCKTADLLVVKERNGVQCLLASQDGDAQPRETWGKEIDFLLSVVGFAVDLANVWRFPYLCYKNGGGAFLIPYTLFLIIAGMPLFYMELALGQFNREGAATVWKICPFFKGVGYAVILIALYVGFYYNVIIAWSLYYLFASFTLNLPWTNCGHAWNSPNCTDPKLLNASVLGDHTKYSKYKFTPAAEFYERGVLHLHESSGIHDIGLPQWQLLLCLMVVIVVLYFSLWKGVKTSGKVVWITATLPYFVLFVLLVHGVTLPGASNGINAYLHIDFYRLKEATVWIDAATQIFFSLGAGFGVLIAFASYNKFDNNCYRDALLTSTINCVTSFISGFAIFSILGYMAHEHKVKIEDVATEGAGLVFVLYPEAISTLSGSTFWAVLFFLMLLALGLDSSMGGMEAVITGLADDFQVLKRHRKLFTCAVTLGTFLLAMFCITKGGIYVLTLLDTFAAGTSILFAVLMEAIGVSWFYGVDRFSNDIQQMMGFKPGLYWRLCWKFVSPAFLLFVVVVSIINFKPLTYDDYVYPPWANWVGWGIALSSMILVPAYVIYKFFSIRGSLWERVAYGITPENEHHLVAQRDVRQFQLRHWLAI

Turning to `CNC(C)Cc1ccc2c(c1)OCCO2` (racemic) [(±)EDMA (3), (±)-1-(3,4-Ethylenedioxyphenyl)-N-methyl-2-aminopropane hydrochloride], the “release potency at SERT relative to potency at DAT” value at SERT (SERT versus DAT) is listed as “approximately six times”. The “release potency at SERT relative to potency at NET” value on SERT (SERT versus NET) is given as “three times”. Besides, the “potency as releaser at SERT relative to (±)MDMA (1)” value on SERT (compared with (±)MDMA (1)) is on record as “approximately half the potency”. Besides, the “fold less potent than (±)MDMA (1) as releaser at DAT” value at DAT (compared with (±)MDMA (1)) is on record as 8 fold. Moreover, the “fold less potent than (±)MDMA (1) as releaser at NET” value on NET (compared with (±)MDMA (1)) came to 4.5 fold. In addition, the “transporter selectivity as releaser” value in the experiment with SERT, DAT, and NET was “slightly more selective for SERT over DAT and NET”. The “MDMA-like effects in humans” value in experiment [1] (200 mg) was “fails to produce similar effects”; in experiment [1] (250 mg) it was “threshold”.
Regarding `CNC(C)Cc1ccc2c(c1)OCO2` (racemic) [(±)MDMA (1), N-methyl-(3,4-methylenedioxyphenyl)-2-aminopropane, reference compound], in the experiment on SERT, DAT, and NET, the “transporter selectivity as releaser” value is given as “nearly equipotent”. Further, in experiment [1] (p.o.), the “behaviorally active total human dose” value is 80 to 150 mg.
For `CN[C@H](C)Cc1ccc2c(c1)OCCO2` [R(−)EDMA [(R)3], R(−)1-(3,4-Ethylenedioxyphenyl)-N-methyl-2-aminopropane hydrochloride], in the experiment with SERT, DAT, and NET, the “transporter selectivity as releaser” value is listed as “more SERT-selective”.
Consider `CN[C@@H](C)Cc1ccc2c(c1)OCCO2` [S(+)EDMA [(S)3], S(+)1-(3,4-Ethylenedioxyphenyl)-N-methyl-2-aminopropane hydrochloride], for which, on SERT (setting [2]), the “fold more potent than R(−) enantiomer at SERT” value was “about 6 fold”. For the same molecule, the “fold more potent than R(−) enantiomer at DAT” value at DAT (setting [2]) is reported as 50 fold. At NET (setting [2]), the “fold more potent than R(−) enantiomer at NET” value was found to be 8 fold.
